An excerpt weighted towards active compounds, which were near 2.2% of everything screened.
Wee1 stabilizer: human Wee1 degradation inhibition, primary screen. P30291. HeLa Luc-Wee1K328M stability, luciferase luminescence; 100% = proteasome inhibitor MG132 effect. reporter increase, % at 5 µM. actives 1.2% (n = 220,000). AID 1321;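 active = activation above the mean of all tested compounds plus 3 SD, set per screening run, cut at about 8.8% in these data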;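 note: cells exposed to compound for 20 h before luminescence read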
Target sequence (P30291 whole entry K328M): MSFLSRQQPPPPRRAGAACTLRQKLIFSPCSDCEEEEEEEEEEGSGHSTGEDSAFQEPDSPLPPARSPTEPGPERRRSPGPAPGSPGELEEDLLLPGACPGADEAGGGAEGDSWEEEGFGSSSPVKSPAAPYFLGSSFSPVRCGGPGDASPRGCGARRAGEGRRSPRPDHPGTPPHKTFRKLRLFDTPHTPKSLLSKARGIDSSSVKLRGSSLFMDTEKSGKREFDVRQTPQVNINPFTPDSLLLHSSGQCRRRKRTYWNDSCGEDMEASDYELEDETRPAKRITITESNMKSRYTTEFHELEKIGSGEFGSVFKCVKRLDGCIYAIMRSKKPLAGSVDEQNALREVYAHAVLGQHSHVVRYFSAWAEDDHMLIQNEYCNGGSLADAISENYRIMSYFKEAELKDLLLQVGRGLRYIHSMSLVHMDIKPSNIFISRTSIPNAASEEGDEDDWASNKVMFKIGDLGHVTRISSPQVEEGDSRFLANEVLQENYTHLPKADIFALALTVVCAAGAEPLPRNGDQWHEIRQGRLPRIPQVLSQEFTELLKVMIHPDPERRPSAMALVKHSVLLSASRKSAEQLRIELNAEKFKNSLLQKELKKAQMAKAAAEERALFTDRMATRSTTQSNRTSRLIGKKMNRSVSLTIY
thrombin 1536: thrombin (human) inhibition | P00734 | alpha-thrombin, Boc-VPR-AMC fluorogenic substrate cleavage | inhibition, % at 5 µM | actives 0.26% (n = 220,000) | AID 1046;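 active = inhibition at or above 40%; inactive = inhibition below 40%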
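Material: human alpha-thrombin protein. Incubation: reaction at ambient temperature. Technique: fluorescence of released AMC, ex 355 nm, em 460 nm. Control set: no-compound enzyme wells and no-enzyme blanks. Also added: Boc-VPR-AMC substrate, 15 µM final. Buffer or medium: pH 7.5 Tris (50 mM) with NaCl 150 mM, Tween 20 0.05%.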
FXIa inh: inhibitors of human coagulation factor XIa. P03951. purified FXIa, Boc-Glu-Ala-Arg-AMC fluorogenic substrate. inhibition, % at 5 µM. actives 0.14% (n = 220,000);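 active = inhibition of at least 40%; inactive = inhibition below 40%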;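 note: fluorescence of freed AMC excited at 355 nm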
FXIIa inh: blocks human coagulation factor XIIa protease activity; purified FXIIa, Boc-QGR-AMC fluorogenic substrate, 2 h; actives 0.3% (n = 220,000); P00748; AID 800; inhibition, % at 5 µM; in the data active = inhibition above about 40%
hK5 inh: blocks human kallikrein 5 protease activity | Q9Y337 | recombinant hK5, fluorogenic AMC substrate cleavage | inhibition, % at 5 µM | actives 0.59% (n = 210,000) | AID 873;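 active = inhibition of 40% or more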
A number is an active result; . = inactive; / = not tested or not shown.

SMILES	Wee1 stabilizer	thrombin 1536	FXIa inh	FXIIa inh	hK5 inh
CSCCC(NC(=O)c1cncc(Br)c1)C(=O)O (stereo not given)	.	.	.	.	52
CC(C)[C@H](NC(=O)c1ccco1)C(=O)OCC(=O)N1CCc2ccccc21	.	.	.	.	.
O=C(CSc1nnc(-c2ccc3c(c2)OCO3)o1)Nc1ncc(C(F)(F)F)cc1Cl	.	.	.	.	.
O=[N+]([O-])c1cccc(C=Nc2cc3c(cc2Br)OCCO3)c1	.	.	.	.	51
Cc1cc(Br)c2[nH]c3c(c2c1)CCCC3=O	.	.	.	54	.
N#C/C(=C/c1ccc(C(=O)O)cc1)C(=O)Nc1ccccc1	9.0	.	.	.	.
CC(C)CCN1CCN(Cc2cccn2-c2nccs2)CC1CCO (stereo not given)	.	.	.	.	.
COc1ccc(C(C)C)cc1S(=O)(=O)Nc1ccncc1	.	46	.	.	.
CCOC(=O)Cn1nc(C)n(-c2ccc(F)cc2)c1=O	.	.	.	.	.
Cc1ccc(-c2[nH]ncc2/C=N/n2c(COc3ccccc3)nc3ccccc3c2=O)cc1	.	.	.	.	.
COc1ccc(N(C(=O)c2ccncc2)S(=O)(=O)c2cccs2)cc1	9.1	.	.	.	.
CSc1nnc2n(CCc3ccccc3)c(=O)c3c4c(sc3n12)CCCC4	.	/	/	/	/
COc1ccc(CCN2CC(C(=O)NC3CCCCC3)CC2=O)cc1OC (stereo not given)	.	.	.	.	.
C=C(C)CC1N(c2cccc(OC)c2)C(=O)C2C(C(=O)O)C3C=CC21O3 (stereo not given)	.	.	.	.	45
NC(=S)NN=C(Cc1ccccc1)Cc1ccccc1	.	.	.	.	.
NC(=S)N(c1ccccc1)c1ccccc1	9.6	.	.	.	.
COC(=O)c1ccccc1NC(=O)CSc1nc(C)cc(C)n1	.	.	.	.	.
O=Cc1c(OCc2ccccc2)ccc2ccccc12	11	.	.	.	.
Cc1cc(C)n2nc(C(=O)Nc3cccc(S(=O)(=O)N4CCCC4)c3)nc2n1	.	.	.	.	.
O=C(O)CSCCOc1ccc(OCCSCC(=O)O)cc1	10	.	.	.	.
NNC(=O)c1ccc(CSc2nc3ccccc3s2)cc1	.	.	.	49	.
CC(=O)N1CCN(C2=NC(=O)C(=C3CCCCC3)S2)CC1	.	.	.	.	.
CCCCCC(=O)NC(=S)Nc1ccc2oc(=O)ccc2c1	.	.	.	.	.
CC(C)N(Cc1ccccc1)C(=O)CCc1ccccc1	.	.	.	.	.
O=C(CSc1ncn[nH]1)N1CCN(S(=O)(=O)c2ccccc2)CC1	11	.	.	.	.
SMILES	Wee1 stabilizer	thrombin 1536	FXIa inh	FXIIa inh	hK5 inh
CC(C)=CC(=O)NCCc1ccccc1	10.0	.	.	.	.
O=C(Nc1ccc(-c2nc3ccccc3o2)cc1)c1cccnc1	11	.	.	.	.
COc1ccc(N=N/C(=C\O)C(=O)c2ccco2)cc1	.	.	.	.	.
O=C(Nc1ccccn1)c1sc2cccc(F)c2c1Cl	.	.	.	.	.
CCCCCNC(=O)c1ccc2c(=O)n(CCOC)c(=O)[nH]c2c1	10.0	.	.	.	.
CC(/C=C/C=C/c1ccccc1)=N\NC(=O)c1cccnc1	.	.	.	.	.
Cc1c(N/C(=N/S(=O)(=O)c2ccc(Cl)cc2)c2ccccc2)c(=O)n(-c2ccccc2)n1C	.	.	.	.	.
Cc1ccc(S(=O)(=O)NCCCN2CCOCC2)cc1C	.	.	.	.	.
Cc1nn(CCC#N)c(N)c1C1(O)C(=O)Nc2c(Cl)cc(Cl)cc21 (stereo not given)	.	.	.	.	.
CC(C)c1ccc(C(=O)NCc2ccc(Cl)cc2)cc1	.	.	.	.	.
O=C(O)c1cc(/C=N\O)ccc1OCc1ccccc1	.	.	.	.	51
Cc1[nH]c2ccccc2c1NC(=O)CN1CCN(C(=O)c2ccco2)CC1	.	.	.	59	.
O=C(c1cc(C(=O)c2ccco2)cc(C(=O)c2ccco2)c1)c1ccco1	11	.	.	.	.
CC(=O)c1c(C(C)=O)c(C)n(NC(=O)c2ccccc2Cl)c1C	9.2	.	.	.	.
CC(C)Cn1c(-c2ccccc2)nc2ccccc2c1=O	.	.	.	42	.
CC(=O)c1ccc(N2CCN(S(=O)(=O)c3cccc(S(=O)(=O)N4CCOCC4)c3)CC2)cc1	.	.	.	46.8	89.6
CCn1c(COc2ccc(Cl)cc2)nnc1SCc1nc2ccccc2[nH]1	.	.	.	.	.
Cc1ccc(/C=N/Nc2cc(C)nc(NCc3ccccc3)n2)cc1	.	.	.	.	.
c1ccc(-n2nnnc2Cc2nnnn2-c2ccccc2)cc1	.	.	.	.	73
N/C(=N/S(=O)(=O)c1ccccc1)c1cccc([N+](=O)[O-])c1	.	.	.	.	/
CC/C(=N\NC(=O)c1csc(C)c1C)c1cccs1	.	.	.	.	.
Cc1cc(NC(=O)CSc2nc(-c3ccccc3Cl)nc3c2c(=O)n(C)c(=O)n3C)no1	.	.	.	.	.
CC(C(=O)NCCc1ccc(F)cc1)N1CCN(Cc2ccccc2)CC1 (stereo not given)	.	.	.	.	.
N/C(=N\S(=O)(=O)c1ccccc1)c1ccc([N+](=O)[O-])cc1	.	48	.	.	.
COCCn1c(=O)[nH]c2cc(C(=O)NCCN3CCN(c4ccccc4)CC3)ccc2c1=O	11	.	.	.	.
SMILES	Wee1 stabilizer	thrombin 1536	FXIa inh	FXIIa inh	hK5 inh
COC(=O)c1sccc1NC(=O)c1c(C)c(-c2cccc(Cl)c2)nc2ccccc12	.	.	.	.	.
CC(C)c1ccc(/C=C2\SC(N3CCOCC3)=NC2=O)cc1	9.2	.	.	.	.
Cc1ccccc1OCc1nc(-c2ccccc2)no1	11	.	.	.	.
CCOC(=O)c1sc2nc(-c3cccnc3)ccc2c1N	9.3	.	.	.	.
CCOc1cc(NC(=S)NCCCN2CCOCC2)c(OCC)cc1NC(=O)c1cccs1	9.5	.	.	.	.
CC(C)c1ccc(NC(=S)Nc2ccc3cn[nH]c3c2)cc1	.	42	.	.	.
Cc1[nH]c2ccccc2c1C(=O)C(=O)N1CCN(C(=O)c2ccco2)CC1	.	.	.	.	.

Compound activity from PubChem.
